Test results published in ChEMBL document CHEMBL5096220, “Selective Inhibition of the Periodontal Pathogen Porphyromonas gingivalis by Third-Generation Zafirlukast Derivatives” (J Med Chem, 2022).
Active and inactive are the calls of the source. The rule behind the calls is not given here.

How the values were obtained:
Porphyromonas gingivalis [1] = experiment: Antibacterial activity against Porphyromonas gingivalis ATCC 33277 assessed as growth inhibition at 10 uM measured after 24 hrs by WST-1 assay relative to control; type: functional; set-up: scale not given: the % may be the effect or the level left
Method in brief: (§1)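 Log-phase P. gingivalis ATCC 33277 was grown anaerobically in hemin/menadione-supplemented BHI, 10^8 cells/well, and treated for 24 h (DMSO vehicle). […] Derivatives: six independent replicates; controls: 42 replicates.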

Porphyromonas gingivalis [2] = experiment: Bactericidal activity against Porphyromonas gingivalis ATCC 33277 assessed as reduction in colony formation at 100 uM measured 24 hrs […] relative to control; type: functional; set-up: scale not given: the % may be the effect or the level left; details: in the assay text read “CFU assay” for “safranin staining”
Method in brief: (§2)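 P. gingivalis ATCC 33277 (10^8/well) was grown anaerobically in supplemented BHI and treated 24 h at 1, 10 or 100 μM in DMSO. Cultures were diluted 1:400 and plated on blood agar; colonies were counted after 5 days anaerobic incubation. % inhibition was based on CFUs/mL vs medium-only cultures, three independent replicates. Controls: tetracycline 2.81 μM, DMSO.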

Porphyromonas gingivalis [3] = experiment: Antibiofilm activity against Porphyromonas gingivalis ATCC 33277 assessed as inhibition of biofilm at 100 uM measured after 48 hrs by safranin staining relative to control; type: functional; set-up: scale not given: the % may be the effect or the level left
Method in brief: (§3)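 Biofilm formation: P. gingivalis ATCC 33277 (10^8 cells/well) was grown in supplemented BHI under anaerobic conditions with gentle shaking, exposed to 10, 25, 50 or 100 μM for 48 h. Biomass was stained with 0.1% safranin and A492 measured. Biofilm growth % = 100×OD treated/OD DMSO control. Positive controls: tetracycline 2.81 μM.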

Porphyromonas gingivalis [4] = experiment: Antibiofilm activity against Porphyromonas gingivalis ATCC 33277 assessed as inhibition of biofilm at 50 uM measured after 48 hrs by safranin staining relative to control; type: functional; set-up: scale not given: the % may be the effect or the level left; method in brief: as §3
[5] = Cytotoxicity against human OKF6 cells assessed as reduction in cell viability at 10 uM by Annexin V-FITC/PI staining based flow cytometric analysis relative to control; type: toxicity; details: okf6, 10 µM
Method in brief: (§4)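 OKF6 keratinocytes were exposed 24 h to 10 or 100 μM. Apoptosis/necrosis was assessed by FITC-Annexin V staining and flow cytometry, ≥10,000 events per condition, in duplicate across two independent experiments. Controls: medium, 1% DMSO, staurosporine 8 μM.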

[6] = Cytotoxicity against human OKF6 cells assessed as reduction in cell viability at 100 uM by Annexin V-FITC/PI staining based flow cytometric analysis relative to control; type: toxicity; details: okf6, 100 µM; method in brief: as §4
Erythrocyte = experiment: Hemolytic activity in mouse RBC upto 100 uM incubated for 1 hr; type: toxicity, cell-based
Method in brief: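 Murine red blood cells incubated with compound at 3.13 to 100 μM for 1 h at 37 °C. PBS only was the negative control; Triton X-100 (1% v/v) set 100% hemolysis.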

Porphyromonas gingivalis [7] = experiment: Antibacterial activity against Porphyromonas gingivalis ATCC 33277 assessed as growth inhibition at 1 to 100 uM measured after 24 hrs by WST-1 assay relative to control; type: functional; set-up: scale not given: the % may be the effect or the level left; details: dose 1-100 µM; method in brief: as §1
Porphyromonas gingivalis [8] = experiment: Antibacterial activity against Porphyromonas gingivalis at 100 uM incubated for 5 days measured by […] relative to control; type: functional; details: dose 10 µM; time 5 day; in the assay text read “10 uM” for “100 uM”; method in brief: as §2
Porphyromonas gingivalis [9] = experiment: Antibacterial activity against Porphyromonas gingivalis ATCC 33277 assessed as growth inhibition at 100 uM measured after 30 mins by WST-1 assay relative to control; type: functional; set-up: scale not given: the % may be the effect or the level left
Method in brief: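 P. gingivalis ATCC 33277 (10^8 cells/well) was grown to log phase in supplemented BHI under anaerobic conditions and incubated 24 h with treatments. WST-1 A405 was read 30 min after reagent addition. Growth inhibition was calculated relative to medium-only cultures, six independent replicates per condition.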

Porphyromonas gingivalis [10] = experiment: Antibacterial activity against Porphyromonas gingivalis ATCC 33277 assessed as growth inhibition at 25 uM measured after 24 hrs by WST-1 assay relative to control; type: functional; set-up: scale not given: the % may be the effect or the level left; method in brief: as §1
Porphyromonas gingivalis [11] = experiment: Antibacterial activity against Porphyromonas gingivalis ATCC 33277 assessed as growth inhibition at 50 uM measured after 24 hrs by WST-1 assay relative to control; type: functional; set-up: scale not given: the % may be the effect or the level left; method in brief: as §1
HEK293 = experiment: Cytotoxicity against HEK293 cells assessed as cell survival rate upto 31.3 microg/ml measured after 24 hrs by resazurin dye based analysis; type: functional; details: Homo sapiens, dose <= 31.3 µg/ml
Method in brief: (§5)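 HEK-293 and HepG2 cells were maintained in DMEM with 10% FBS and 1% Pen/Strep at 37 °C, 5% CO2. Compounds were tested over 0–62.6 μg/mL. Survival values above 100% were normalized to 100%.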

[12] = Hemolytic activity in mouse RBC at 100 uM incubated for 1 hr; type: toxicity, cell-based, Erythrocyte; details: mouse red blood cells (erythrocytes), read-out: Activity
Method in brief: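 Murine red blood cells were incubated 1 h at 37 °C with compounds at 3.13–100 μM. PBS served as the negative control and Triton X-100 (1% v/v) as the 100% hemolysis reference.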

[13] = Hemolytic activity in mouse RBC at 27 microg/ml incubated for 1 hr; type: toxicity, cell-based, Erythrocyte; details: mouse red blood cells (erythrocytes), at 27 µg/mL, read-out: Activity
Porphyromonas gingivalis [14] = experiment: Antibacterial activity against Porphyromonas gingivalis ATCC 33277 assessed as growth inhibition at 1 uM measured after 24 hrs by WST-1 assay relative to control; type: functional; set-up: scale not given: the % may be the effect or the level left; method in brief: as §1
Porphyromonas gingivalis [15] = experiment: Bactericidal activity against Porphyromonas gingivalis ATCC 33277 assessed as reduction in colony formation at 10 uM measured 24 hrs by safranin staining relative to control; type: functional; details: in the assay text read “CFU assay” for “safranin staining”; method in brief: as §2
Porphyromonas gingivalis [16] = experiment: Antibiofilm activity against Porphyromonas gingivalis ATCC 33277 assessed as inhibition of biofilm at 10 to 100 uM measured after 48 hrs by safranin staining relative to control; type: functional; set-up: scale not given: the % may be the effect or the level left; details: dose 10-100 µM; method in brief: as §3
Porphyromonas gingivalis [17] = experiment: Antibiofilm activity against Porphyromonas gingivalis ATCC 33277 assessed as inhibition of biofilm at 25 uM measured after 48 hrs by safranin staining relative to control; type: functional; set-up: scale not given: the % may be the effect or the level left; method in brief: as §3
Porphyromonas gingivalis [18] = experiment: Antibiofilm activity against Porphyromonas gingivalis ATCC 33277 assessed as inhibition of biofilm at 10 uM measured after 48 hrs by safranin staining relative to control; type: functional; set-up: scale not given: the % may be the effect or the level left; method in brief: as §3
[19] = Cytotoxicity against human OKF6 cells assessed as morphological change at 100 uM […]; type: toxicity, cell-based; details: okf6, 100 µM
Method in brief: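 OKF6 oral keratinocytes were treated 24 h at 10 or 100 μM. Cell morphology and density were examined by microscopy across the entire well. Controls: medium, 1% DMSO, staurosporine 8 μM.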

HepG2 = experiment: Cytotoxicity against human HepG2 cells assessed as cell survival rate at upto 31.3 to 62.6 microg/ml measured after 24 hrs by resazurin dye based analysis relative to control; type: functional; details: dose 31.3-62.6 µg/ml, at 31.3 to 62.6 µg/mL; method in brief: as §5
Porphyromonas gingivalis [20] = experiment: Antibacterial activity against Porphyromonas gingivalis assessed as reduction of CFU at 10 uM incubated for 5 days measured by […]; type: functional, organism-based; details: time 5.0 day; method in brief: as §2
Fusobacterium nucleatum = experiment: Antibacterial activity against Fusobacterium nucleatum ATCC 25586 assessed as growth inhibition at 100 uM measured after 24 hrs by WST-1 assay relative to control; type: functional; set-up: scale not given: the % may be the effect or the level left
Method in brief: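 F. nucleatum ATCC 25586 was grown anaerobically in hemin/menadione-supplemented BHI to log phase, 10^8 cells/well. Treatment was 1, 10 or 100 μM for 24 h. WST-1 absorbance at 405 nm was read 30 min after reagent addition. % inhibition was calculated vs medium-only cultures, six independent replicates. Controls: DMSO, tetracycline 2.81 μM.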

Actinomyces naeslundii = experiment: Antibacterial activity against Actinomyces naeslundii ATCC 49340 assessed as growth inhibition at 100 uM measured after 24 hrs by WST-1 assay relative to control; type: functional; set-up: scale not given: the % may be the effect or the level left
Method in brief: (§6)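 A. naeslundii ATCC 49340 (anaerobic) and S. sanguinis ATCC 10556 (aerobic) were grown in BHI with 5 μg/mL hemin and 1 μg/mL menadione to log phase, 10^8 cells/well. They were exposed to 1, 10 or 100 μM for 24 h, then WST-1 was added. […] Controls: DMSO, penicillin/streptomycin 1X.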

Streptococcus sanguinis = experiment: Antibacterial activity against Streptococcus sanguinis ATCC 10556 assessed as growth inhibition at 100 uM measured after 24 hrs by WST-1 assay relative to control; type: functional; set-up: scale not given: the % may be the effect or the level left; method in brief: as §6

CCCCn1cc(Cc2ccc(OC)c(C(=O)NS(=O)(=O)c3ccc([N+](=O)[O-])cc3)c2)c2cc([N+](=O)[O-])ccc21
Activity (Porphyromonas gingivalis [1]): 77% | Activity (Porphyromonas gingivalis [2]): 100% | Activity (Porphyromonas gingivalis [3]): 57% | Activity (Porphyromonas gingivalis [4]): 63% | Activity [5]: 63% | Activity [6]: 23% | Activity (Erythrocyte): <= 15% | Activity (Porphyromonas gingivalis [7]): 69% | Activity (Porphyromonas gingivalis [8]): 71%

COc1ccc(Cc2cn(CC(C)C)c3ccc([N+](=O)[O-])cc23)cc1C(=O)NS(=O)(=O)c1ccc([N+](=O)[O-])cc1
Activity (Porphyromonas gingivalis [9]): 73% | Activity (Porphyromonas gingivalis [2]): 100%

CCCn1cc(Cc2ccc(OC)c(C(=O)NS(=O)(=O)c3ccccc3F)c2)c2cc([N+](=O)[O-])ccc21
Activity (Erythrocyte): <= 25%

COc1cc(C(=O)NS(=O)(=O)c2ccccc2C)ccc1Cc1cn(C)c2ccc(NC(=O)OC3CCCC3)cc12 [ZAFIRLUKAST]
Activity (Porphyromonas gingivalis [10]): 74% | Activity (Porphyromonas gingivalis [11]): 88% | Activity (Porphyromonas gingivalis [3]): 58% | Activity (HEK293): Not toxic | hemolysis at 1 h, 100 µM [12]: 72%

C[C@@H]1[C@H](O)[C@@H](C)/C=C/C=C/C=C/C=C/C=C/C=C/C=C/[C@H](O[C@@H]2O[C@H](C)[C@@H](O)[C@H](N)[C@@H]2O)C[C@@H]2O[C@](O)(C[C@@H](O)C[C@@H](O)[C@H](O)CC[C@@H](O)C[C@@H](O)CC(=O)O[C@H]1C)C[C@H](O)[C@H]2C(=O)O [AMPHOTERICIN B]
hemolysis at 1 h, 27 microg/ml [13]: 0%

COc1ccc(Cc2cn(C)c3ccc([N+](=O)[O-])cc23)cc1C(=O)NS(=O)(=O)c1ccc([N+](=O)[O-])cc1
Activity (Porphyromonas gingivalis [1]): 63% | Activity (Porphyromonas gingivalis [14]): 0% | Activity (Porphyromonas gingivalis [2]): 100% | Activity (Porphyromonas gingivalis [15]): Active | Activity (Porphyromonas gingivalis [16]): 86%

COc1ccc(Cc2cn(C)c3ccc([N+](=O)[O-])cc23)cc1C(=O)NS(=O)(=O)c1ccccc1Cl
Activity (Porphyromonas gingivalis [9]): 61% | Activity (Porphyromonas gingivalis [2]): 100% | Activity (Porphyromonas gingivalis [15]): Active | Activity (Porphyromonas gingivalis [4]): 58% | Activity (Porphyromonas gingivalis [17]): 55% | Activity (Porphyromonas gingivalis [18]): 53% | Activity [5]: 9% | Activity [6]: 5% | Activity [19]: Toxic | Activity (HepG2): >76% | Activity (Porphyromonas gingivalis [20]): Active

CCCn1cc(Cc2ccc(OC)c(C(=O)NS(=O)(=O)c3ccc([N+](=O)[O-])cc3)c2)c2cc([N+](=O)[O-])ccc21
Activity (Porphyromonas gingivalis [1]): 77% | Activity (Porphyromonas gingivalis [2]): 100% | Activity (Erythrocyte): <= 15% | Activity (Porphyromonas gingivalis [7]): 60%

CCCCn1cc(Cc2ccc(OC)c(C(=O)NS(=O)(=O)c3ccccc3F)c2)c2cc([N+](=O)[O-])ccc21
Activity (Erythrocyte): <= 25%

CCn1cc(Cc2ccc(OC)c(C(=O)NS(=O)(=O)c3ccc([N+](=O)[O-])cc3)c2)c2cc([N+](=O)[O-])ccc21
Activity (Porphyromonas gingivalis [1]): 77% | Activity (Porphyromonas gingivalis [14]): 6% | Activity (Porphyromonas gingivalis [2]): 100% | Activity (Porphyromonas gingivalis [15]): 19%

COc1ccc(Cc2cn(C)c3ccc([N+](=O)[O-])cc23)cc1C(=O)NS(=O)(=O)c1ccccc1Br
Activity (Porphyromonas gingivalis [9]): 61% | Activity (Porphyromonas gingivalis [2]): 100% | Activity (Porphyromonas gingivalis [15]): Active | Activity [19]: Toxic | Activity (HepG2): >76% | Activity (Porphyromonas gingivalis [20]): Active

CN(C)[C@@H]1C(O)=C(C(N)=O)C(=O)[C@@]2(O)C(O)=C3C(=O)c4c(O)cccc4[C@@](C)(O)[C@H]3C[C@@H]12 [TETRACYCLINE]
Activity (Porphyromonas gingivalis [3]): 57%

COc1ccc(Cc2cn(C)c3ccc([N+](=O)[O-])cc23)cc1C(=O)NS(=O)(=O)c1ccccc1F
Activity (Porphyromonas gingivalis [9]): 61% | Activity (Porphyromonas gingivalis [2]): 100% | Activity (Porphyromonas gingivalis [15]): 96% | Activity (Porphyromonas gingivalis [17]): 52% | Activity (HepG2): >76%

COc1ccc(Cc2cn(C)c3ccc([N+](=O)[O-])cc23)cc1C(=O)NS(=O)(=O)c1c(F)cccc1F
Activity (Porphyromonas gingivalis [9]): 61% | Activity (Fusobacterium nucleatum): 76% | Activity (Actinomyces naeslundii): 40% | Activity (Streptococcus sanguinis): 40% | Activity (Porphyromonas gingivalis [2]): 100%
